These results are taken from ChEMBL document CHEMBL1156745, “Exploration of O-spiroketal C-arylglucosides as novel and selective renal sodium-dependent glucose co-transporter 2 (SGLT2) inhibitors” (Bioorg Med Chem Lett, 2009).

In series [1] the target is T1, Sodium/glucose cotransporter 1 (Homo sapiens, UniProt P13866).
T1 sequence (P13866 whole entry): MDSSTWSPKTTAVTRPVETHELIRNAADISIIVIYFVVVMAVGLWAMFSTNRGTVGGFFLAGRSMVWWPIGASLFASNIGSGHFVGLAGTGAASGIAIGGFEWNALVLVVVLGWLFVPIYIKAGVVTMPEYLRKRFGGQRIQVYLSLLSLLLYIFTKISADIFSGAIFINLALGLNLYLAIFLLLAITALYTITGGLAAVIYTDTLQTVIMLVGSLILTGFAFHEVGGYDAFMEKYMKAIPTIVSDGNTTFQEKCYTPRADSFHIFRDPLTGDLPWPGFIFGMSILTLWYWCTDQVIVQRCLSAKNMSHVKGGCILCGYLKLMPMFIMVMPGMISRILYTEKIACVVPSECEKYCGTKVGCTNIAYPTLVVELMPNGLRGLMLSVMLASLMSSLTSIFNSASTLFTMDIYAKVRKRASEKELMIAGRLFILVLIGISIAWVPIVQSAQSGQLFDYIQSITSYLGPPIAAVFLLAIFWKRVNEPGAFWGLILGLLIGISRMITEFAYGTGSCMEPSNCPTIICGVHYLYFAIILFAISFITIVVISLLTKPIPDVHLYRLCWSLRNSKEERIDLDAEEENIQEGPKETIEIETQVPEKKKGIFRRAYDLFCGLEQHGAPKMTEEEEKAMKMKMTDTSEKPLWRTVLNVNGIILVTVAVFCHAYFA
Description: Inhibition of human SGLT1 transfected in COS-7 cells assessed as AMG uptake after 2 hrs by scintillation counting. Type of series: cell-based. The procedure, abridged: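 Transient transfection of human SGLT1 plasmid into COS-7 cells, which were cryopreserved until use. Seeded at 1 × 10⁵ cells/well in DMEM + 10% FBS, 48 h at 37 °C, 5% CO₂. Exposed to inhibitor with 40 µCi/mL [¹⁴C]AMG in Na⁺ or Na⁺-free Tris/Hepes buffer pH 7.2 for 2 h at 37 °C, shaking. Eight concentrations, triplicate. Na⁺-dependent uptake taken as Na⁺ minus Na⁺-free signal.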

The target of series [2] is T2, Sodium/glucose cotransporter 2 (Homo sapiens, UniProt P31639).
T2 sequence (P31639 whole entry): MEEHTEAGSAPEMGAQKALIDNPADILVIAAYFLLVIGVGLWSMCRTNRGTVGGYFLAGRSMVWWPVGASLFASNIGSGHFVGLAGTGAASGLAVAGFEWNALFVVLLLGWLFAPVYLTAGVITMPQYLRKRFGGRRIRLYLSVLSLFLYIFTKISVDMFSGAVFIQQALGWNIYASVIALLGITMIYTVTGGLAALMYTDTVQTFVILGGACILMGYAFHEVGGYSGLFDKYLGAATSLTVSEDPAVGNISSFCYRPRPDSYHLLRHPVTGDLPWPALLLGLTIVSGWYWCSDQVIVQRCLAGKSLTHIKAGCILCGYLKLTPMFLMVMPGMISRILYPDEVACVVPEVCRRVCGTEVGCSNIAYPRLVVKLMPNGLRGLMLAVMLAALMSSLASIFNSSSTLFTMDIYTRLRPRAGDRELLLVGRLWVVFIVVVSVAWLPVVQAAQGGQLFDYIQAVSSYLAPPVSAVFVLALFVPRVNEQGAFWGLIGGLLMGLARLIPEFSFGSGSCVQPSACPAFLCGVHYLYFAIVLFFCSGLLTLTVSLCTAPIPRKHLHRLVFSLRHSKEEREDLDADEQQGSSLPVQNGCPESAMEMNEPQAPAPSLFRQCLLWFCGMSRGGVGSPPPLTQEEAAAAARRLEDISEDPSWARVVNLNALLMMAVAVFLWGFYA
Description: Inhibition of human SGLT2 transfected in HEK293.ETN cells assessed as AMG uptake after 1.5 hrs by scintillation counting. The class given is cell-based. The procedure, abridged: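 Full-length human SGLT2 in pEAK15, stably expressed in HEK293.ETN (puromycin-selected clones). Cells plated 1 × 10⁵/well in DMEM/10% FBS, 48 h, 37 °C. Compound plus 40 µCi/mL [¹⁴C]AMG in sodium or sodium-free Tris/Hepes buffer pH 7.2, 1.5 h at 37 °C with shaking. Washed, uptake read by scintillation counting. Eight concentrations in triplicate. Sodium-free value subtracted from sodium value.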

Series [3] relates to Mus musculus. Kind of series: Toxicity in CD1 mouse assessed as induction of severe diarrhea at 25 mg/kg, po after 6 hrs. Type of series: organism-based. The settings on record: in vivo. Also on record: dose 25 mg/kg, route oral. A digest of the protocol:
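CD1 mice given a single oral dose of 25 mg/kg. Watched for diarrhea at 6 h.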

As usually defined, the IC50 is the concentration that inhibits the measured activity by half. As for `CCc1ccc(Cc2cc3c(cc2Cl)CO[C@]32O[C@H](CN=[N+]=[N-])[C@@H](O)[C@H](O)[C@H]2O)cc1`, the IC50 in series [1] came out at 1000 nM; in series [2], 10 nM.
As to `Cc1cccc(Cc2cc3c(cc2Cl)CO[C@]32O[C@H](CO)[C@@H](O)[C@H](O)[C@H]2O)c1F`, the values for the IC50 in series [1] and in series [2] were 1500 nM and 0.8 nM, respectively.
The matching figures for `Cc1cc(F)ccc1Cc1cc2c(cc1Cl)CO[C@]21O[C@H](CO)[C@@H](O)[C@H](O)[C@H]1O`: 1000 nM and 100 nM.
The matching figures for `OC[C@H]1O[C@]2(OCc3cc(Cl)c(Cc4ccc(OC(F)(F)F)cc4)cc32)[C@H](O)[C@@H](O)[C@@H]1O`: 3100 nM and 0.3 nM.
For `CCOc1ccc(Cc2cc3c(cc2Cl)CO[C@]32O[C@H](CO)[C@@H](O)[C@H](O)[C@H]2O)cc1` the same measures were 1300 nM and 6.5 nM.
Turning to `CCOc1ccc(Cc2cc3c(cc2Cl)CO[C@]32O[C@H](CO)[C@@H](O)[C@H](O)[C@H]2O)cc1Cl`, the figures for the IC50 in series [1] and in series [2] were 10500 nM and 68 nM, respectively.
Regarding `CCc1ccc(Cc2cc3c(cc2Cl)CO[C@]32O[C@H](COCC(F)(F)F)[C@@H](O)[C@H](O)[C@H]2O)cc1`, the IC50 in series [1] stood at 14000 nM; in series [2], 70 nM.
For `CCOc1cc(F)ccc1Cc1cc2c(cc1Cl)CO[C@]21O[C@H](CO)[C@@H](O)[C@H](O)[C@H]1O` the same measures were 10000 nM and 1000 nM.
The matching figures for `CCc1ccc(C2(c3cc4c(cc3Cl)CO[C@]43O[C@H](CO)[C@@H](O)[C@H](O)[C@H]3O)CC2)cc1`: 6000 nM and 1.3 nM.
Take `CCc1ccc(Cc2cc3c(cc2Cl)CO[C@]32O[C@H](CN)[C@@H](O)[C@H](O)[C@H]2O)cc1`: the IC50 in series [1] was greater than 100000 nM; in series [2] it was 100 nM.
Take `COc1c(C)cccc1Cc1cc2c(cc1Cl)CO[C@]21O[C@H](CO)[C@@H](O)[C@H](O)[C@H]1O`: the IC50 in series [1] came out at 1000 nM; in series [2], 10 nM.
The matching figures for `CCc1ccc(C(=O)c2cc3c(cc2Cl)CO[C@]32O[C@H](CO)[C@@H](O)[C@H](O)[C@H]2O)cc1`: 43000 nM and 22 nM.
Consider `CCc1ccc(C(F)(F)c2cc3c(cc2Cl)CO[C@]32O[C@H](CO)[C@@H](O)[C@H](O)[C@H]2O)cc1`, for which the IC50 was 1600 nM in series [1] and 7 nM in series [2].
For `CC(C)c1ccc(Cc2cc3c(cc2Cl)CO[C@]32O[C@H](CO)[C@@H](O)[C@H](O)[C@H]2O)cc1` the same measures were 2500 nM and 7.1 nM.
As to `CCOc1ccc(Cc2ccc3c(c2)[C@]2(OC3)O[C@H](CO)[C@@H](O)[C@H](O)[C@H]2O)cc1`, the IC50 in series [1] is 10000 nM.
Regarding `CCc1ccc(Cc2cc3c(cc2F)CO[C@]32O[C@H](CO)[C@@H](O)[C@H](O)[C@H]2O)cc1`, the results for the IC50 in series [1] and in series [2] were 5300 nM and 8.6 nM, respectively.
`CCc1ccc(Cc2cccc3c2CO[C@]32O[C@H](CO)[C@@H](O)[C@H](O)[C@H]2O)cc1`: the IC50 in series [2] was greater than 1000 nM.
Regarding `CCc1ccc(Cc2cc3c(cc2Cl)CO[C@]32O[C@H](CO)[C@@H](O)[C@H](O)[C@H]2O)cc1`, the results for the IC50 in series [1] and in series [2] were 600 nM and 6.6 nM, respectively. Moreover, in series [3], the Activity entry is listed as “Toxic”.
Take `CCOc1ccc(Cc2cc3c(cc2Cl)CO[C@]32O[C@H](CO)[C@@H](O)[C@H](O)[C@H]2O)c(C)c1`: the IC50 in series [1] was 1000 nM; in series [2], greater than 1000 nM.
The matching figures for `CC(C)(C)c1ccc(Cc2cc3c(cc2Cl)CO[C@]32O[C@H](CO)[C@@H](O)[C@H](O)[C@H]2O)cc1`: 9700 nM and 13 nM.
On to `COc1ccc(Cc2cc3c(cc2Cl)CO[C@]32O[C@H](CO)[C@@H](O)[C@H](O)[C@H]2O)cc1`, for which the IC50 in series [1] was determined as 200 nM; in series [2], 2.5 nM.
The matching figures for `CCc1ccc(Cc2cc3c(cc2Cl)CO[C@]32O[C@H](COC)[C@@H](O)[C@H](O)[C@H]2O)cc1`: 2700 nM and 5.8 nM.
The matching figures for `CCOc1ccc(Cc2cc3c(cc2Cl)CO[C@]32O[C@H](CO)[C@@H](O)[C@H](O)[C@H]2O)c(Cl)c1`: 10000 nM and greater than 1000 nM.
For `COc1ccc(Cc2cc3c(cc2Cl)CO[C@]32O[C@H](CO)[C@@H](O)[C@H](O)[C@H]2O)c(C)c1` the same measures were 10000 nM and greater than 1000 nM.
